The values below come from ChEMBL document CHEMBL4665889, “Design, Synthesis, and Pharmacological Characterization of a Neutral, Non-Prodrug Thrombin Inhibitor with Good Oral Pharmacokinetics” (J Med Chem, 2020).

The nature of data set [1]: MRT in Wistar Hannover rat at 0.3 to 0.5 mg/kg, iv by LC-MS/MS analysis. Format: ADME, organism-based. Conditions: in vivo, dose 0.3-0.5 mg/kg, time <=24 hrs; call rule not given here. The gist of the method:
(§1)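 Male Wistar Hannover rats, catheterized under isoflurane; one day later iv injection into lateral tail vein at 0.3 to 0.5 mg/kg in plasma containing 2% DMSO. Blood sampled via catheter from 0.033 to 24 h. Plasma precipitated with acetonitrile, analysed by LC-MS/MS (10 mM ammonium acetate pH 3.0/acetonitrile gradient). PK parameters calculated from plasma concentrations.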

Data set [2] can be described thus: Half life in Wistar Hannover rat at 0.3 to 0.5 mg/kg, iv by LC-MS/MS analysis. The note with it: in vivo, dose 0.3-0.5 mg/kg, time <=24 hrs. The format is ADME, organism-based. The procedure, abridged:
as §1

The nature of data set [3]: AUC/dose in Wistar Hannover rat at 0.3 to 0.5 mg/kg, iv by LC-MS/MS analysis. Format: ADME, organism-based. Conditions: in vivo, dose 0.3-0.5 mg/kg, time <=24 hrs. The gist of the method: as §1
Data set [4] is described as follows: Oral bioavailability in Wistar Hannover rat at 1 mg/kg by LC-MS/MS analysis. The format is ADME, organism-based. Conditions: in vivo, time <=24 hrs. The procedure, abridged: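 Catheterized male Wistar Hannover rats dosed by gavage at 1 mg/kg in 10% ethanol/40% PEG/50% water. Blood taken via catheter at 0.083 to 24 h. Plasma precipitated with acetonitrile and analysed by LC-MS/MS. Bioavailability derived against iv dosing at 0.3 to 0.5 mg/kg.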

The nature of data set [5]: Blood clearance in Wistar Hannover rat at 0.3 to 0.5 mg/kg, iv by LC-MS/MS analysis. The format is ADME, organism-based. The note with it: whole blood, dose 0.3-0.5 mg/kg, time <=24 hrs. The gist of the method: as §1
Data set [6] is described as follows: Volume of distribution at steady state in Wistar Hannover rat at 0.3 to 0.5 mg/kg, iv by LC-MS/MS analysis. Format: ADME, organism-based. Conditions: in vivo, dose 0.3-0.5 mg/kg, time <=24 hrs, read-out: Vdss. The gist of the method: as §1
The nature of data set [7]: Clearance in Wistar rat hepatocytes at 1 uM incubated up to 90 mins by LC-MS/MS analysis. Format: ADME, cell-based, Hepatocyte. The note with it: Wistar. The procedure, abridged:
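Fresh male Wistar rat hepatocytes, 1 × 10⁶ viable cells/mL, in Williams' medium E at 37 °C, pH 7.4, with 1 μM substrate and <1% acetonitrile. Samples at 2–90 min quenched in acetonitrile and analysed by LC-MS/MS.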

The target of data set [8] is T1, Nuclear receptor subfamily 1 group I member 2 (Homo sapiens, UniProt O75469).
T1 sequence (O75469 whole entry): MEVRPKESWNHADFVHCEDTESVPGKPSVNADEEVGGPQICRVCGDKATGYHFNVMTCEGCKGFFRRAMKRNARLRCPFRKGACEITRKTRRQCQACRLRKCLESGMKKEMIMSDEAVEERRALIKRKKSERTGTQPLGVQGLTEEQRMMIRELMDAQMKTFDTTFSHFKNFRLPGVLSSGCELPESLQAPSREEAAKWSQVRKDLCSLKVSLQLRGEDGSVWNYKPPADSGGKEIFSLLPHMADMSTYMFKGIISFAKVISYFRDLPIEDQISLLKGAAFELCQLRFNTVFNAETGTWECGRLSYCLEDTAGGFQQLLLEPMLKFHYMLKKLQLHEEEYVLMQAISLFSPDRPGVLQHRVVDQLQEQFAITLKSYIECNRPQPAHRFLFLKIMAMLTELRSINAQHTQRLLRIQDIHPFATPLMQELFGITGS
The experiment in a line: Activation of human PXR expressed in human HepG2 cells. The format is ADME, cell-based. The procedure, abridged: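 HepG2 cells transiently co-transfected with human PXR and a luciferase reporter under the human CYP3A4 promoter, 48 h before readout. 24 h after seeding, 1:3 serial dilutions (2 nM to 50 μM, 0.5% DMSO) added. Luminescence normalized to rifampicin (100%) and DMSO (0%). MEC is the lowest concentration raising signal above 4-fold SD of DMSO background.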

Data set [9] is described as follows: Ratio of drug level in blood to plasma in Wistar Hannover rat at 0.3 to 0.5 mg/kg, iv by LC-MS/MS analysis. The format is ADME, organism-based. The note with it: blood and plasma, dose 0.3-0.5 mg/kg, time <=24 hrs.
Data set [10] in a line: Permeability from apical to basolateral side in human Caco2 cells incubated for 2 hrs by LC-MS/MS analysis. Format: ADME, cell-based. Conditions: Caco-2. The gist of the method:
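Caco-2 cells grown 15 d on 0.4 μm inserts, TEER ≥600 Ω. Compound (DMSO stock diluted 100-fold) in HBSS pH 7.4 with 10 mM HEPES and 20 mM glucose, added apically or basolaterally. Incubated 2 h at 37 °C and analysed by LC-MS/MS. Papp = (Vr/P0)·(1/S)·(P2/t); mean and SD.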

For data set [11], the target named is T1, Nuclear receptor subfamily 1 group I member 2. The data set can be described thus: Activation of human PXR human hepatocytes assessed as induction of CYP3A4 mRNA expression incubated for 48 hrs by qPCR analysis. The format is ADME, tissue-based, Hepatocyte. The procedure, abridged: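 Human hepatocytes in collagen sandwich, cultured 1 d, then treated with eight 1:3 serial concentrations for 2 consecutive days with daily media change. mRNA isolated on magnetic beads, reverse transcribed, and quantified by TaqMan qRT-PCR against actin/tubulin. Fold induction over vehicle by ΔΔCt; NOEL reported.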

A further data set deals with Plasma. The data set can be described thus: Anticoagulation activity in human plasma assessed as drug level causing doubling of prothrombin time incubated for 3 mins. The format is functional. Conditions: 0.05 h. The gist of the method:
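Citrated human plasma (0.11 M citrate 1:9, spun ~4000g 15 min) incubated with compound at 37 °C for 3 min. Clotting started with thromboplastin and time to coagulation recorded. Value is the concentration doubling clotting time (PT or aPTT).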

The next data set deals with Cytochrome P450. The experiment in a line: Inhibition of CYP450 (unknown origin) at 20 uM. The format is ADME, protein assay. The note with it: human.

Where only a bound is given, the exact number is not on record here.

The compound `CCCCCCOC(=O)NC(=N)c1ccc(NCc2nc3cc(C(=O)N(CCC(=O)OCC)c4ccccn4)ccc3n2C)cc1` [DABIGATRAN ETEXILATE] had a mean residence time (MRT) in [1] of 1.6 h. The same compound showed a half-life in data set [2] of 1.2 h. In data set [3], the AUC/dose worked out at 3 kg·h/L. Further, the bioavailability in data set [4] amounted to 1.9%. For the same compound, in [5], the clearance was 9.83 mL/min/kg. For the same compound, in data set [6], the Vd turned out to be 0.54 L/kg.
Turning to `COc1cc(C(=O)N2CCOC(C)(CCO)C2)cc2nc(N[C@H](C)c3cccc(Cl)c3)oc12` (stereo partly drawn), in data set [7], the CLhep predicted at 1 µM was 43.3 mL/min/kg. This compound also had an MRT in [1] of 1.8 h. The compound further showed a half-life in data set [2] of 2.7 h. The compound also returned an MEC in data set [8] of 0.58 µM. This compound came in with an AUC/dose in data set [3] of 0.33 kg·h/L. For the same compound, the bioavailability in data set [4] worked out at 38%. Besides, the clearance in data set [5] is 48.3 mL/min/kg. Also, the blood plasma ratio in [9] amounted to 1.07. Moreover, in [6], the Vd was found to be 5.6 L/kg.
On to `COc1cc(C(=O)N2CC(C)(CCO)OC[C@H]2C)cn2nc(NCc3cccc(Cl)c3)nc12` (stereo partly drawn), for which the apparent permeability from apical to basolateral (Papp A→B) at 2 h in data set [10] stood at 8.1 ×10⁻⁶ cm/s. For the same compound, the CLhep predicted at 1 µM in data set [7] was 46.7 mL/min/kg. Further, the mean residence time (MRT) in data set [1] was 0.36 h. Besides, the half-life in data set [2] was 0.32 h. The compound further had an MEC in data set [8] of 15 µM. Moreover, the AUC/dose in [3] amounted to 0.16 kg·h/L. The compound further showed a clearance in data set [5] of 76.7 mL/min/kg. Besides, in data set [9], the blood plasma ratio turned out to be 1.35. In addition, in [6], the Vd was found to be 2.2 L/kg. For the same compound, the NOAEL in data set [11] is > 10000 ng/mL.
Turning to `COc1cc(C(=O)N2CC[C@@H](O)[C@H](C)C2)cc2nc(NCc3cccc(Cl)c3)oc12`, the 2PT in the data set with Plasma came to 6 µM. For the same compound, the Papp A→B at 2 h in data set [10] turned out to be 12.6 ×10⁻⁶ cm/s. Also, in data set [7], the CLhep predicted at 1 µM was 38.3 mL/min/kg. Also, the MRT in [1] was 1.1 h. The compound further showed a half-life in data set [2] of 1.3 h. In addition, the MEC in [8] is 0.69 µM. Also, the AUC/dose in data set [3] turned out to be 0.48 kg·h/L. Also, in the data set on Cytochrome P450, the “inhibition (INH)” value is recorded as “Not Active”. In addition, the bioavailability in data set [4] was 46%. The compound also showed a clearance in [5] of 28.3 mL/min/kg. Moreover, in [9], the blood plasma ratio is 1.24. For the same compound, in [6], the Vd turned out to be 2.4 L/kg. For the same compound, the NOAEL in [11] amounted to 370 ng/mL.
